Reference: publication PMC2835692 (Journal of cardiovascular pharmacology, 2009)
Read-outs that look alike come from different tables or passages of the source.

Assays:
[1] = target: T1, recombinant human MMP-7 catalytic domain (Homo sapiens, UniProt P09237); test: Recombinant MMP fluorescent assay, MMP-7; format: biochemical
T1 sequence (P09237 95-267): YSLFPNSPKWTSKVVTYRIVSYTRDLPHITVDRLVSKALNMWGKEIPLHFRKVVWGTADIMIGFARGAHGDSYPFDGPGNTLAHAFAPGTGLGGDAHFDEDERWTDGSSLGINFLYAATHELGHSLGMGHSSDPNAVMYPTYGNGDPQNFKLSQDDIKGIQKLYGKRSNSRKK
Outline: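 Kit-based fluorogenic substrate assay. Test compound was dissolved in DMSO, with 0.005% final DMSO in buffer (50 mM HEPES, 10 mM CaCl2, 0.05% Brij-35, pH 7.5). Substrate was added to start the reaction. Fluorescence (ex 335/em 405 nm) was read every 60 s for 30 min, with 1 s shaking between reads. Rates came from linear kinetic regions; IC50 from activity versus log[inhibitor]. o-Phenanthroline confirmed MMP-dependent cleavage.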

[2] = target: recombinant human MMP-8 catalytic domain (Homo sapiens, UniProt P22894); test: Recombinant MMP fluorescent assay, MMP-8; format: biochemical; conditions: read-out: IC50 MMP-8; 1 hour preincubation at 37°C
Chain of recombinant human MMP-8 catalytic domain (P22894 100-262 limits assumed): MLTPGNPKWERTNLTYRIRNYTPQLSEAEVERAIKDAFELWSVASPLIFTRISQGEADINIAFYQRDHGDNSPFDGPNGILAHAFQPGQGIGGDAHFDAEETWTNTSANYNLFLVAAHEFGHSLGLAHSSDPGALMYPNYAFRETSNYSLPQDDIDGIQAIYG

[3] = target: recombinant human MMP-9 catalytic domain (Homo sapiens, UniProt P14780); test: Recombinant MMP fluorescent assay, MMP-9; format: biochemical; conditions: read-out: IC50 MMP-9; 1 hour preincubation at 37°C
Chain of recombinant human MMP-9 catalytic domain (P14780 107-444 limits assumed): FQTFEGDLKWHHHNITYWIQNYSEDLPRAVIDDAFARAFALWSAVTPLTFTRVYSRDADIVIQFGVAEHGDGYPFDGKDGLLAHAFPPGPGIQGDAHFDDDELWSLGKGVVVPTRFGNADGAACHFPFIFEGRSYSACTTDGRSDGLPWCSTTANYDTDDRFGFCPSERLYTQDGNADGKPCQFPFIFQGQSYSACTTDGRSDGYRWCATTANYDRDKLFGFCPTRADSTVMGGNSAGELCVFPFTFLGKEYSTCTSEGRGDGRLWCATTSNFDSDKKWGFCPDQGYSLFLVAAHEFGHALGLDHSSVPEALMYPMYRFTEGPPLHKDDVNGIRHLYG

[4] = target: recombinant human MMP-12 catalytic domain (Homo sapiens, UniProt P39900); test: Recombinant MMP fluorescent assay, MMP-12; format: biochemical
Chain of recombinant human MMP-12 catalytic domain (P39900 106-263 limits assumed): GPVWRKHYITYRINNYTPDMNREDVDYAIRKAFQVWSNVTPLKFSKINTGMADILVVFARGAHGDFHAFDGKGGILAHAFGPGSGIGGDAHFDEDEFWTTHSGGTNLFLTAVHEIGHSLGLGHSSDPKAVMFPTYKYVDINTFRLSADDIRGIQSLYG

[5] = tested on: cocultured neonatal rat cardiac fibroblasts/myocytes; test: MTT cell viability assay; format: cell-based; conditions: 24 hours incubation
[6] = tested on: isolated stunned rat hearts; test: Langendorff isolated perfused rat heart, stunning; conditions: for Improvement in RPP versus controls: at 30-minute reperfusion; for Coronary flow rates versus controls: during reperfusion; for cTnI release versus controls: after ischemia
[7] = target: T2, recombinant human MMP-1 catalytic domain (Homo sapiens, UniProt P03956); test: Recombinant MMP fluorescent assay, MMP-1; format: biochemical; conditions: read-out: IC50 MMP-1; 1 hour preincubation at 37°C
T2 sequence (P03956 100-269 limits assumed): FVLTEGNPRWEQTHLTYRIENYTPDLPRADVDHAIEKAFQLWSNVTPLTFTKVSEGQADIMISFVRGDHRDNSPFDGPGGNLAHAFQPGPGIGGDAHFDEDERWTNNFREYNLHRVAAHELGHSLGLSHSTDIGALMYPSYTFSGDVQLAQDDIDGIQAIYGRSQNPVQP

[8] = target: recombinant human MMP-2 catalytic domain (Homo sapiens, UniProt P08253); test: Recombinant MMP fluorescent assay, MMP-2; format: biochemical; conditions: read-out: IC50 MMP-2; 1 hour preincubation at 37°C
Chain of recombinant human MMP-2 catalytic domain (P08253 110-446 limits assumed): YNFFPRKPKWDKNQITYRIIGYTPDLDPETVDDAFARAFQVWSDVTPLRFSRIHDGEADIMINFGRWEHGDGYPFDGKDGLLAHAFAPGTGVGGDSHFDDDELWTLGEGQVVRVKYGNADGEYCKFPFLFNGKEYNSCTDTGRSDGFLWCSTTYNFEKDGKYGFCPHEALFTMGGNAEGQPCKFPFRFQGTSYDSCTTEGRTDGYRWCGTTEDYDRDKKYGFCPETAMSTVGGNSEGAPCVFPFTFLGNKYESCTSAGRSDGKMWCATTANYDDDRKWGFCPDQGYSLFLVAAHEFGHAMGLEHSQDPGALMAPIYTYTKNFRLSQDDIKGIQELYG

[9] = target: recombinant human MMP-3 catalytic domain (Homo sapiens, UniProt P08254); test: Recombinant MMP fluorescent assay, MMP-3; format: biochemical; conditions: read-out: IC50 MMP-3; 1 hour preincubation at 37°C
Chain of recombinant human MMP-3 catalytic domain (P08254 100-272 limits assumed): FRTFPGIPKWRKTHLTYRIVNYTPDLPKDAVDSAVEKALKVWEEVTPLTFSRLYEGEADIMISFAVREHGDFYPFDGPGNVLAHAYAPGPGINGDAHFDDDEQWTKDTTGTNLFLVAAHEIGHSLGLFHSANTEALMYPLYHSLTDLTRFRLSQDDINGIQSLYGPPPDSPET

[10] = target: recombinant human MMP-13 catalytic domain (Homo sapiens, UniProt P45452); test: Recombinant MMP fluorescent assay, MMP-13; format: biochemical; conditions: read-out: IC50 MMP-13; 1 hour preincubation at 37°C
[11] = tested on: isolated infarcted rat hearts; test: Langendorff isolated perfused rat heart, infarction; conditions: 5 μM
[12] = read-out: IC50 MMP-7, 1 hour preincubation at 37°C
[13] = read-out: IC50 MMP-12, 1 hour preincubation at 37°C

CC(C)[C@H](NS(=O)(=O)c1ccc(-c2ccc(Br)cc2)cc1)C(=O)O [PD166793, reference compound]
IC50 [1, 12]: 3000 nM
IC50 [2]: < 50 nM
IC50 [3]: 3000 nM
IC50 [4, 13]: < 50 nM
Concentration with loss of cell viability [5]: greater than 10 μM
Improvement in RPP versus controls ([6]; 5 μM, stunned hearts): ~ 8%
Coronary flow rates versus controls ([6]; 5 μM, stunned hearts): did not improve coronary flow rates
cTnI release versus controls ([6]; stunned hearts): no significant changes in cTnI release

COc1ccc(S(=O)(=O)N(Cc2cccnc2)[C@@H](C(=O)NO)C(C)C)cc1 [CGS27023A]
IC50 ([1]; IC50 MMP-7, 1 hour preincubation at 37°C): 500 nM
IC50 ([4]; IC50 MMP-12, 1 hour preincubation at 37°C): < 50 nM
IC50 ([4]; IC50 MMP-12, as stated in discussion text): ≤ 50 nM
Improvement in RPP versus controls ([6]; 5 μM, stunned hearts): ~ 8%
Coronary flow rates versus controls ([6]; 5 μM, stunned hearts): did not improve coronary flow rates
cTnI release versus controls ([6]; stunned hearts): no significant changes in cTnI release

O=C(NCc1ccc(-c2ccccc2)cc1)c1cccc(=O)n1O [1,2-HOPO-2]
IC50 [7]: > 50000 nM
IC50 [8]: 920 nM
IC50 [9]: 560 nM
IC50 [1, 12]: > 50000 nM
IC50 [2]: 86 nM
IC50 [3]: 27100 nM
IC50 [4, 13]: 18 nM
IC50 [10]: 4100 nM
Concentration without compromise of cell viability (lack of cytotoxicity) ([5]; 0.01-1000 μM tested): < 10 µM
Peak systolic pressure (PSP) ([6]; 5 μM, data not shown): significant rise in PSP
Reduction in myocardial edema versus controls ([6]; 5 μM, stunned hearts): ~ 10%
Collagen damage (opalation) ([6]; 5 μM, stunned hearts (20-minute GNFI), controls 1.49 ± 1.0): 1.45 ± 0.89 AFU
Improvement in RPP versus controls ([6]; 5 μM, stunned hearts): ~ 23%
Coronary flow rates versus controls ([6]; 5 μM, stunned hearts): higher coronary flow rates versus controls
Reduction in ventricular wet weight versus controls ([6]; 5 μM, stunned hearts, end of reperfusion): ~ 15%
Ventricular wet weight ([6]; 5 μM, stunned hearts, end of reperfusion, controls 820 ± 72): 700 ± 34 mg
Wet to dry weight ratio (edema) ([6]; 5 μM, stunned hearts, controls 5.4 ± 0.21): 4.9 ± 0.02
Reduction of muscle damage ([6]; abstract, troponin I): ~ 25%
Improvement in coronary flow rates ([6]; abstract, versus controls): ~ 22%
cTnI release versus controls ([6]; stunned hearts): significant reductions in cTnI release versus controls
Reduction of collagen degradation versus controls ([11]; 30-minute global ischemia (infarction), opalation): ~ 60%
Collagen degradation (opalation) ([11]; 30-minute global ischemia (infarction), controls 1.53 ± 0.66): 0.56 ± 0.29 AFU
Troponin I release ([11]; 30-minute global ischemia, data not shown): significantly reduced troponin I release
Coronary flow rates versus controls ([11]; conditions of infarction, data not shown): higher coronary flow rates versus controls
Improved recovery in RPP versus controls ([11]; infarcted hearts, at 30-minute reperfusion): ~ 17%
RPP in treated hearts ([11]; infarcted hearts, at 30-minute reperfusion, controls 28%): 45%
